CHT inh: inhibitors of human choline transporter CHT; AID 488975; CHT-expressing cells, membrane potential dye, choline response; active compounds read low; actives 0.86% (n = 310,000); B-score at 10 µM;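 active = B-score over 3 SD under the library average, and starting fluorescence ratio not unusually high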;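 also: choline stimulus applied at its EC90 after an EC20 pre-addition; B-score computed on integrated fluorescence ratio after choline addition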
HSF-1 act: increases HSF-1 driven luciferase reporter signal; AID 504408; activation, % at 9 µM; actives 1.7% (n = 300,000); NIH3T3-HGL HSF-1 luciferase reporter, MG132, 8 h; 100% = twice DMSO control signal;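 active = mean replicate activation of at least 50% with a set share of replicates each reaching 50%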;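 also: 0% = median of the neutral control wells and 100% = twice that signal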
PHOSPHO1 inh: blocks human PHOSPHO1 phosphatase activity; Q8TCT1; recombinant PHOSPHO1, absorbance phosphatase assay; inhibition, % at 13.3 µM; actives 1.1% (n = 290,000); in the data active = inhibition above about 60%
Target sequence (Q8TCT1 whole entry, looked up): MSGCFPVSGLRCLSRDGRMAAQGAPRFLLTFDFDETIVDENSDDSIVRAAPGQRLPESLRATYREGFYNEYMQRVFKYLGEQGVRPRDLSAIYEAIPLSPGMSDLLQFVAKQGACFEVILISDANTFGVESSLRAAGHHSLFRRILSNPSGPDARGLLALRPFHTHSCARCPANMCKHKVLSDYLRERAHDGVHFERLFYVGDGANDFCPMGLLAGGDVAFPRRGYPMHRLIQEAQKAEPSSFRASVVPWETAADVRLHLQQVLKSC
CHT PAM: allosteric activators of human choline transporter CHT | Q9GZV3 | CHT-expressing cells, membrane potential dye, choline EC20; active compounds read high; LV-AA mutant CHT in HEK293 cells | B-score at 10 µM | actives 0.49% (n = 310,000) | AID 488977;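 active = initial fluorescence not abnormally high and integrated response B-score, plate-corrected, over 3 SD above library mean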
Lipid droplet: hepatic lipid droplet formation modulation; AML12 mouse hepatocytes, oleate lipid droplets, BODIPY imaging; inhibition, % at 6.5 µM; actives 0.4% (n = 240,000); AID 1656;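 active = lipid droplet intensity inhibited by at least 50%, with more than 500 cells counted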
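Assay system: AML12 mouse liver cells | Compound dosing: One dose, 6.5 µM compound | Read-out basis: Droplet intensity reduction, % inhibition | Measured by: Fluorescence imaging, 20x objective, two fields per well | Schedule: Overnight treatment with compound plus oleate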
HSF1 inhib: HSF1 inhibition. NIH3T3-HGL HSE-luciferase, MG132-induced, luminescence 8 h; active compounds read low. activity change, negative = inhibition, % at 7.5 µM (by protocol). actives 0.77% (n = 300,000);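 active = more than half of replicate wells show activity change below -50%, luminescence cut by over half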;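 also: luciferase reports HSF-1 transcriptional activity via heat shock element; 0% = median of DMSO wells and -100% = zero luminescence signal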
* hit, by the source's call; i = inactive; x = no result given. An excerpt weighted towards active compounds, which were near 4.9% of everything screened.

SMILES	CHT inh	HSF-1 act	PHOSPHO1 inh	CHT PAM	Lipid droplet	HSF1 inhib
Cc1ccc(NC(=O)c2sc(N)nc2-c2ccc([N+](=O)[O-])cc2)c(C)c1	i	63*	-10	i	7	41
S=c1[nH]nc(-c2ccccc2)n1C1C=CCCC1 (configuration not stated)	i	2	92*	i	x	-4
COC(=O)CN(C#N)c1nc(NC(C)C)nc(OC)n1	i	12	7	i	-4	-2
Cc1nc(/C(N)=N/OC(=O)Cc2ccccc2)no1	i	57*	16	i	6	19
Cc1ccc(-n2c(-c3ccc(Cl)cc3)c[n+]3c2CCC3)cc1	i	8	29	i	-67	2
CSc1nsc(SCC(=O)Nc2ccc3c(c2)OCCO3)n1	i	55*	-16	i	-3	24
COc1ccc(-n2c(C)cc(C(=O)CSc3nn4c(=O)c(C(C)(C)C)nnc4s3)c2C)cc1	i	4	94*	i	x	12
O=C(/C=C/Sc1ccccc1)c1ccc(Cl)cc1	i	161*	2	i	-30	122
O=C(NC1CC1)c1ccc(N2CCCCC2)c([N+](=O)[O-])c1	i	-11	38	i	24	3
O=C(COc1ccc(S(=O)(=O)NCc2ccccc2)cc1Cl)NCc1ccccn1	i	-10	10	i	-14	-2
COc1ccc2cc(CN(Cc3ccco3)C(=S)NCC3CCCO3)c(=O)[nH]c2c1 (configuration not stated)	i	55*	1	i	-12	25
CCOc1ccc(S(=O)(=O)NNC(=S)Nc2ccc(Br)cc2)cc1	i	113*	-11	i	18	87
COCCn1nnnc1C(c1ccc(Cl)cc1)N1CCN(C(=O)c2ccco2)CC1 (configuration not stated)	i	1	43	i	-8	-2
Cc1onc(-c2ccccc2)c1-c1n[nH]c(=S)n1-c1ccc(C(=O)O)cc1	i	-1	-6	i	1	-8
CCc1ccc(/C=c2\s/c(=C\C(=O)C(C)(C)C)[nH]c2=O)cc1	i	10	12	i	50	-1
CCOC(=O)c1sc2nc3n(c(=O)c2c1C)CCCCC3	i	29	16	i	x	19
O=C(CSc1nnc(SCC(=O)c2ccco2)s1)c1ccco1	i	-18	33	i	x	-3
Cc1ccc(C)c(N2CCN(C(=O)C3CCCN(c4ncnc5c4nc4n5CCCCC4)C3)CC2)c1 (configuration not stated)	-7.4*	5	12	i	-32	1
CCOCCn1c(CN2CCN(c3cccc(Cl)c3)CC2)nc2c1c(=O)n(C)c(=O)n2C	i	-15	9	i	x	-2
CCCn1cnc2scc(-c3ccc(C)c(C)c3)c2c1=O	i	8	34	i	-9	2
OCCN(CCO)c1ncnc2c1sc1nc(N3CCOCC3)c3c(c12)CCCC3	i	-14	22	i	15	-11
Cc1nonc1C(=O)N/N=C/c1cc2c(cc1Br)OCO2	i	19	37	i	0	4
Cc1cc(/C=c2/sc3nc4ccccc4n3c2=O)c(C)n1-c1ccccn1	i	-92	75*	i	x	-91*
COC(=O)Cc1[nH]n(-c2nc3ccccc3s2)c(=O)c1C(C)=Nc1ccc(C)cc1	i	6	37	i	1	2
COCCCNC(=O)c1cccn2c(=O)c3cc4ccccc4cc3nc12	i	x	95*	i	x	x
SMILES	CHT inh	HSF-1 act	PHOSPHO1 inh	CHT PAM	Lipid droplet	HSF1 inhib
Cc1ccc(COc2ccc(Br)cc2/C=N/O)cc1	i	94*	22	i	x	74
COc1ccc(/C=C2\CCC/C(=C\c3ccc(OC)c(OC)c3OC)C2=O)c(OC)c1OC	x	53*	32	x	-25	38
O=C(Nc1ccccc1N1CCCC1)C1CCN(C(=O)c2ccc(Cl)cc2)CC1	i	-7	x	i	x	-5
O=C(Nc1ccc(N2C(=O)C3C4C=CC(C4)C3C2=O)cc1)Nc1nncs1 (configuration not stated)	i	-89	6	i	11	-86*
Cn1c2ccccc2c(=O)c2ccc(C#CC3(O)CCCCC3)cc21	i	-66	-19	i	x	-65*
CCn1cc(C(=O)NCC2CCCO2)c(=O)c2cc(F)c(N3CCN(C)CC3)cc21 (configuration not stated)	i	16	40	i	x	0
COc1cc(-c2nnc(SCC(=O)c3cc(C)n(CC4CCCO4)c3C)o2)cc(OC)c1OC (configuration not stated)	i	10	4	i	-28	-6
O=C(C1CCC1)N1CCc2cc(S(=O)(=O)NCCN3CCN(c4ccccc4F)CC3)ccc21	i	-4	18	i	x	-8
O=C(NCc1ccccc1)c1cnc(Cl)c(Cl)c1	i	10	23	i	-3	8
CCn1c(-c2ccccc2)c(C(=O)CCl)c2ccccc21	i	98*	16	i	-15	60
NC(=O)c1ccc(C(F)(F)F)n(Cc2cccc(Cl)c2)c1=O	i	64*	4	i	x	25
CC(C)(C)c1ccc(/C=C2\SC(=O)N(CCNC(=O)c3cccc(S(=O)(=O)N4CCOCC4)c3)C2=O)cc1	i	-70	6	i	3	-63*
CCOc1ccc(NC(=O)CCC(=O)N/N=C(\C)c2cccs2)cc1	i	-1	37	i	-7	0
O=C(O)c1cc(-c2ccccc2)n(-c2ccccc2C(=O)O)n1	i	-2	18	i	x	-6
N#Cc1c(-c2ccco2)ccn(Cc2cccc(F)c2)c1=O	i	-8	16	i	x	-13
Clc1ccc(N=c2ssnc2Cl)cc1	i	-15	89*	i	-2	-8
N/C(Cc1ccc([N+](=O)[O-])cc1)=N\OC(=O)c1ccccc1F	i	66*	-12	i	-6	49
Cc1nn(-c2ccccc2)c(Cl)c1C(=O)N1CCN(c2ncnc3c2cnn3-c2ccccc2)CC1	i	-82	18	i	x	-77*
COCCNc1nc(-c2cc3ccccc3o2)cs1	i	56*	7	i	-18	14
COCCNC(=O)c1noc2c1CCc1cc(OC)ccc1-2	i	77*	-2	i	-15	47
O=C1c2ccccc2C(=O)N1OCc1ccccc1[N+](=O)[O-]	i	6	34	i	-4	-10
Cc1nnc(SCC(=O)NCc2ccc3c(c2)OCO3)n1C	i	-15	21	i	-2	-4
Clc1ccc(-c2cc(CSc3ccccc3)on2)cc1	i	66*	40	i	x	33
COc1cc(CNC(C)C23CC4CC(CC(C4)C2)C3)ccc1OCC(=O)NC(C)(C)C (configuration not stated)	i	-9	x	i	x	-7
Cc1[nH]c2ccc(C(=O)N3CCN(Cc4ccccc4)CC3)cc2c1C	i	-2	46	i	1	2

Screens as filed in PubChem BioAssay.
